Series [1] has as its system Pseudomonas aeruginosa. Nature of the series: Antipseudomonal activity against Pseudomonas aeruginosa class A TEM beta-lactamase-induced clinical isolate FP2056 by CLSI method. The series is classed as functional.
Series [2] has as its system Pseudomonas aeruginosa. Nature of the series: Antipseudomonal activity against Pseudomonas aeruginosa class C AmpC(1d) beta-lactamase-induced clinical isolate FP1380 by CLSI method. The series is classed as functional. The settings on record: 24 h.
Series [3] concerns Pseudomonas aeruginosa. Nature of the series: Antipseudomonal activity against Pseudomonas aeruginosa clinical isolates by CLSI method. The series is classed as functional.
Series [4] relates to Mus musculus. Nature of the series: Induction of convulsion in intracerebroventricular dosed mouse. The series is classed as organism-based. The note with it: in vivo, icv_or_intrathecal.
For series [5], the system named is Pseudomonas aeruginosa. Nature of the series: Outer-membrane permeability assessed as ratio of MIC for Pseudomonas aeruginosa in absence of DEAE-dextran to MIC for Pseudomonas aeruginosa in presence of DEAE-dextran. The series is classed as functional. The method in brief:
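MIC per CLSI method, measured for each strain with and without the outer-membrane permeabilizer DEAE-dextran. Permeability index is the ratio of MIC without additive to MIC with additive.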

Setting [6] is: Pseudomonas aeruginosa, read-out: MIC50.

Converted amounts (≈) assume the structure as drawn.

As a reminder, the MIC is the smallest concentration in the dilution series that meets the test's criterion for growth inhibition. Low values mean a more susceptible organism, high ones a less susceptible organism. As a reminder, the MIC50 is the lowest concentration that inhibits either 50% of growth or 50% of the strains tested, depending on the study.

In the case of `Cn1c(N)c(CN)c[n+]1CC1=C(C(=O)[O-])N2C(=O)[C@@H](NC(=O)/C(=N\OC(C)(C)C(=O)O)c3nsc(N)n3)[C@H]2SC1`, the MIC amounted to 0.5 µg/mL (≈ 0.841 µM) in series [1] and 8 µg/mL (≈ 13.5 µM) in series [2]. Besides, in series [3] (setting [6]), the MIC50 is 0.5 µg/mL (≈ 0.841 µM). Besides, in series [4], the ED50 came out at 39.3 µg.
With `CC(C)(O/N=C(\C(=O)N[C@@H]1C(=O)N2C(C(=O)[O-])=C(C[n+]3ccc(N)n3CCO)CS[C@H]12)c1nsc(N)n1)C(=O)O.Cl`, the MIC in series [1] was found to be 1 µg/mL; in series [2], 16 µg/mL. Besides, the MIC50 in series [3] (setting [6]) came to 1 µg/mL. Further, in series [5], the Ratio is on record as 64. This molecule yielded an ED50 in series [4] of 46.9 µg.
For `Cn1c(N)c(NC(=O)CN)c[n+]1CC1=C(C(=O)[O-])N2C(=O)[C@@H](NC(=O)/C(=N\OC(C)(C)C(=O)O)c3nsc(N)n3)[C@H]2SC1`, the MIC in series [1] worked out at 0.5 µg/mL (≈ 0.784 µM); in series [2], 2 µg/mL (≈ 3.14 µM). Further, the MIC50 in series [3] (setting [6]) was determined as 0.5 µg/mL (≈ 0.784 µM). Also, the ED50 in series [4] was over 200 µg.
Take `Cn1c(N)c(/C=C/CN)c[n+]1CC1=C(C(=O)[O-])N2C(=O)[C@@H](NC(=O)/C(=N\OC(C)(C)C(=O)O)c3nsc(N)n3)[C@H]2SC1`: the MIC is 1 µg/mL (≈ 1.61 µM) in series [1] and 2 µg/mL (≈ 3.22 µM) in series [2]. In series [3] (setting [6]), the MIC50 came out at 0.5 µg/mL (≈ 0.806 µM). In series [4], this molecule returned an ED50 of 122 µg.
Consider `CO/N=C(/C(=O)N[C@@H]1C(=O)N2C(C(=O)[O-])=C(C[n+]3ccn4ncccc43)CS[C@H]12)c1nsc(N)n1`, for which the results for the MIC in series [1] and in series [2] were 2 µg/mL (≈ 3.88 µM) and 32 µg/mL (≈ 62.1 µM), respectively. Moreover, the MIC50 in series [3] (setting [6]) was 2 µg/mL (≈ 3.88 µM). Further, the ED50 in series [4] was determined as 230 µg.
Take `CC(C)(O/N=C(\C(=O)N[C@@H]1C(=O)N2C(C(=O)[O-])=C(C[n+]3cccc(N)c3)CS[C@H]12)c1nsc(N)n1)C(=O)O`: the MIC in series [1] is 1 µg/mL (≈ 1.78 µM); in series [2], 32 µg/mL (≈ 56.9 µM). Further, the MIC50 in series [3] (setting [6]) is 1 µg/mL (≈ 1.78 µM). Besides, the Ratio in series [5] is reported as 32.
Consider `CC(C)(O/N=C(\C(=O)N[C@@H]1C(=O)N2C(C(=O)[O-])=C(C[n+]3cccc(NC(=N)N)c3)CS[C@H]12)c1nsc(N)n1)C(=O)O`, for which the MIC in series [1] was determined as 1 µg/mL (≈ 1.65 µM); in series [2], 8 µg/mL (≈ 13.2 µM). Besides, the MIC50 in series [3] (setting [6]) turned out to be 1 µg/mL (≈ 1.65 µM). In addition, in series [5], the Ratio was 16.
In the case of `CC(C)(O/N=C(\C(=O)N[C@@H]1C(=O)N2C(C(=O)[O-])=C(C[n+]3ccc(CCN)cc3)CS[C@H]12)c1nsc(N)n1)C(=O)O`, the MIC turned out to be 1 µg/mL (≈ 1.69 µM) in series [1] and 4 µg/mL (≈ 6.77 µM) in series [2]. Besides, the MIC50 in series [3] (setting [6]) was 1 µg/mL (≈ 1.69 µM). Further, in series [5], the Ratio is on record as 8.
For `CC(C)(O/N=C(\C(=O)N[C@@H]1C(=O)N2C(C(=O)O)=C(C[n+]3ccc4n3CCN4)CS[C@H]12)c1nsc(N)n1)C(=O)O.O=S(=O)([O-])O`, the MIC is 1 µg/mL in series [1] and 16 µg/mL in series [2]. Further, in series [3] (setting [6]), the MIC50 amounted to 1 µg/mL.
`CC(C)(O/N=C(\C(=O)N[C@@H]1C(=O)N2C(C(=O)O)=C(C[n+]3ccc4n3CCCN4)CS[C@H]12)c1nsc(N)n1)C(=O)O.O=S(=O)([O-])O`: the MIC in series [1] came out at 1 µg/mL; in series [2], 4 µg/mL. In addition, the MIC50 in series [3] (setting [6]) was determined as 1 µg/mL.
As to `Cn1c(N)c(CNC(=N)N)c[n+]1CC1=C(C(=O)[O-])N2C(=O)[C@@H](NC(=O)/C(=N\OC(C)(C)C(=O)O)c3nsc(N)n3)[C@H]2SC1`, the MIC in series [1] turned out to be 0.5 µg/mL (≈ 0.785 µM); in series [2], 1 µg/mL (≈ 1.57 µM). The MIC50 in series [3] and in series [3] (setting [6]) was 0.5 µg/mL (≈ 0.785 µM) throughout. Moreover, the ED50 in series [4] stood at 4.69 µg.
For `CC(C)(O/N=C(\C(=O)N[C@@H]1C(=O)N2C(C(=O)[O-])=C(C[n+]3ccccc3)CS[C@H]12)c1nsc(N)n1)C(=O)O`, the MIC in series [1] was 1 µg/mL (≈ 1.83 µM); in series [2] it was 32 µg/mL (≈ 58.4 µM). In series [3] (setting [6]), the MIC50 came out at 2 µg/mL (≈ 3.65 µM).
In the case of `CC(C)(O/N=C(\C(=O)N[C@@H]1C(=O)N2C(C(=O)[O-])=C(C[n+]3ccc(N)n3CCCF)CS[C@H]12)c1nsc(N)n1)C(=O)O`, the results for the MIC in series [1] and in series [2] were 1 µg/mL (≈ 1.63 µM) and 8 µg/mL (≈ 13.1 µM), respectively. Besides, in series [3] (setting [6]), the MIC50 was determined as 1 µg/mL (≈ 1.63 µM).
With `Cn1c(N)cc[n+]1CC1=C(C(=O)[O-])N2C(=O)[C@@H](NC(=O)/C(=N\OC(C)(C)C(=O)O)c3nsc(N)n3)[C@H]2SC1`, the MIC in series [1] was 1 µg/mL (≈ 1.77 µM); in series [2], 32 µg/mL (≈ 56.6 µM). For the same molecule, the MIC50 in series [3] (setting [6]) stood at 1 µg/mL (≈ 1.77 µM).
In the case of `CC(C)(O/N=C(\C(=O)N[C@@H]1C(=O)N2C(C(=O)[O-])=C(C[n+]3ccccc3)CS[C@H]12)c1csc(N)n1)C(=O)O` [CEFTAZIDIME], the figures for the MIC in series [1] and in series [2] were 2 µg/mL (≈ 3.66 µM) and 128 µg/mL (≈ 234 µM), respectively. Further, the MIC50 in series [3] (setting [6]) came out at 2 µg/mL (≈ 3.66 µM). Further, in series [4], the ED50 was determined as 71 µg.
Take `Cn1c(N)c(NC(=O)NCCN)c[n+]1CC1=C(C(=O)O)N2C(=O)[C@@H](NC(=O)/C(=N\OC(C)(C)C(=O)[O-])c3nsc(N)n3)[C@H]2SC1` [CEFTOLOZANE]: the MIC in series [1] turned out to be 0.5 µg/mL (≈ 0.75 µM); in series [2], 2 µg/mL (≈ 3 µM). For the same molecule, in series [3] (setting [6]), the MIC50 was 0.5 µg/mL (≈ 0.75 µM). The same molecule returned an ED50 in series [4] of 428 µg.

The record behind these values is ChEMBL document CHEMBL1139418, “Synthesis and SAR of novel parenteral anti-pseudomonal cephalosporins: discovery of FR264205” (Bioorg Med Chem Lett, 2008).
